In PMC3946497 (Molecular pharmaceutics, 2013):

How the values were obtained:
Format in all cases: in vivo, mouse
[1] = tested on: athymic nude mice without tumors; assay: Metabolism study; settings: ~10 MBq via tail vein, n = 3, radio-HPLC
Outline: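 Tumour-free athymic nude mice (n = 3), ~10 MBq radiotracer i.v. Urine (manual void): mixed 1:1 with 50% acetonitrile, spun at 8,000 rpm, supernatant 0.20 µm-filtered. Feces: homogenised, suspended in 20% acetonitrile, vortexed ~5 min, spun, filtered. Filtrates analysed by C18 HPLC at 2.5 mL/min on a 0.05% TFA water/acetonitrile gradient (10% to 30% B over 20 min).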

[2] = tested on: athymic nude mice bearing U87MG glioma xenografts; settings: 60 min p.i.
[3] = tested on: athymic nude mice bearing U87MG human glioma xenografts; assay: Biodistribution in athymic nude mice bearing U87MG glioma xenografts; settings: average ± SD; for Brain uptake / Eyes uptake / Heart uptake / Intestine uptake / Kidney uptake / Liver uptake / Lungs uptake / Muscle uptake / Spleen uptake / Blood uptake / Tumor uptake: tail vein ~0.1 MBq; for Blood uptake: γ-counting; for Tumor uptake: U87MG glioma xenograft
Outline: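 Tumour model: female athymic nu/nu mice, 4–5 weeks old, inoculated s.c. in the shoulder flank with 5 × 10^6 U87MG cells and used 4 weeks later (tumours 0.1–0.5 g; mice 20–25 g). Dosing: ~0.1 MBq radiotracer (~2 ng conjugate) in filtered saline. Groups of 5–8 killed at 5, 30, 60 and 120 min by pentobarbital overdose. Blood and organs washed, blotted, weighed and γ-counted as %ID/g.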

[4] = tested on: athymic nude mice bearing U87MG human glioma xenografts; assay: SPECT/CT imaging with SPECT quantification of tumor uptake; settings: U87MG glioma xenograft; ~37 MBq via tail vein; imaging at 60 min p.i.
Outline: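 Imaging dose: ~37 MBq radiotracer (~0.8 µg conjugate) in 0.1 mL saline i.v.; mice imaged under isoflurane. SPECT: multi-pinhole collimator (0.6 mm), 75 projections per 30-min frame, 2 frames. CT: 45 kV, 500 µA, 2° intervals. Tumour ROIs drawn on CT; counts converted to activity via a standard curve from sources of known activity scanned the same way; expressed as %ID/cm3.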

[5] = co-injection of excess RGD2 (350 µg/mouse or 14 mg/kg), n = 6

“[^99mTc(HYNIC-Galacto-RGD2)(tricine)(TPPTS)] (bicyclic or more) [^99mTc-Galacto-RGD2]” was tested, and the “Remained intact in the feces” value ([1]; feces at 2 h p.i.) was “More than 90%”, the “Metabolites in the urine” value ([1]; urine at 30 min and 120 min p.i.) was “no metabolites detected” and the “Intestine uptake in the presence of RGD2” value [2, 5] was 1.82 ± 0.86 %ID/g. The “Lungs uptake in the presence of RGD2” value [2, 5] was 1.52 ± 0.27 %ID/g, the “Spleen uptake in the presence of RGD2” value [2, 5] was 0.65 ± 0.07 %ID/g and the “Tumor uptake with RGD2” value ([2]; co-injection of excess RGD2 (350 µg/mouse or 14 mg/kg), n = 6, average ± SD) was 1.48 ± 0.42 %ID/g. The “Reduction of liver uptake by co-injected excess RGD2” value ([2]; of its origin value) was 50%, the “Reduction of lung uptake by co-injected excess RGD2” value ([2]; of its origin value) was 50% and the Tumor/Blood ratio ([3]; 5 min p.i., n = 5) was 9.43 ± 1.19. For the same substance, the Tumor/Kidney ratio ([3]; 5 min p.i., n = 5) was 0.52 ± 0.14, the Tumor/Liver ratio ([3]; 5 min p.i., n = 5) was 2.66 ± 0.51 and the Tumor/Lung ratio ([3]; 5 min p.i., n = 5) was 1.90 ± 0.21. The Tumor/Muscle ratio ([3]; 5 min p.i., n = 5) was 3.98 ± 0.75, the Brain uptake ([3]; 5 min p.i., n = 5) was 0.41 ± 0.10 %ID/g and the Eyes uptake ([3]; 5 min p.i., n = 5) was 1.54 ± 0.49 %ID/g. It also gave a Heart uptake ([3]; 5 min p.i., n = 5) of 2.36 ± 0.29 %ID/g, an Intestine uptake ([3]; 5 min p.i., n = 5) of 3.78 ± 0.52 %ID/g and a Kidney uptake ([3]; 5 min p.i., n = 5) of 18.75 ± 2.79 %ID/g. The Liver uptake ([3]; 5 min p.i., n = 5) was 4.00 ±1.10 %ID/g, the Lungs uptake ([3]; 5 min p.i., n = 5) was 5.41 ± 0.58 %ID/g and the Muscle uptake ([3]; 5 min p.i., n = 5) was 2.73 ± 0.89 %ID/g. For the same substance, the Spleen uptake ([3]; 5 min p.i., n = 5) was 2.97 ± 0.43 %ID/g, the Blood uptake ([3]; 5 min p.i., n = 5) was 1.10 ± 0.16 %ID/g and the Tumor/Blood ratio ([3]; 30 min p.i., n = 5) was 9.65 ± 2.03. The Tumor/Kidney ratio ([3]; 30 min p.i., n = 5) was 0.61 ±0.12, the Tumor/Liver ratio ([3]; 30 min p.i., n = 5) was 3.25 ± 0.85 and the Tumor/Lung ratio ([3]; 30 min p.i., n = 5) was 2.19 ± 0.75. The Tumor/Muscle ratio ([3]; 30 min p.i., n = 5) was 7.97 ± 2.53, the Brain uptake ([3]; 30 min p.i., n = 5) was 0.22 ± 0.06 %ID/g and the Eyes uptake ([3]; 30 min p.i., n = 5) was 1.20 ± 0.50 %ID/g. The Heart uptake ([3]; 30 min p.i., n = 5) was 1.65 ± 1.10 %ID/g, the Intestine uptake ([3]; 30 min p.i., n = 5) was 4.24 ± 1.54 %ID/g and the Kidney uptake ([3]; 30 min p.i., n = 5) was 13.13 ± 4.75 %ID/g. For the same substance, the Liver uptake ([3]; 30 min p.i., n = 5) was 2.82 ± 1.25 %ID/g, the Lungs uptake ([3]; 30 min p.i., n = 5) was 4.24 ± 1.71 %ID/g and the Muscle uptake ([3]; 30 min p.i., n = 5) was 1.10 ± 0.25 %ID/g. It also gave a Spleen uptake ([3]; 30 min p.i., n = 5) of 2.53 ± 0.85 %ID/g, a Blood uptake ([3]; 30 min p.i., n = 5) of 0.92 ± 0.33 %ID/g and a Tumor/Blood ratio ([3]; 60 min p.i., n = 8) of 15.94 ± 8.85. The Tumor/Kidney ratio ([3]; 60 min p.i., n = 8) was 0.79 ±0.40, the Tumor/Liver ratio ([3]; 60 min p.i., n = 8) was 3.05 ± 1.69 and the Tumor/Lung ratio ([3]; 60 min p.i., n = 8) was 2.73 ± 1.33. For the same substance, the Tumor/Muscle ratio ([3]; 60 min p.i., n = 8) was 9.40 ± 5.11, the Brain uptake ([3]; 60 min p.i., n = 8) was 0.35 ± 0.28 %ID/g and the Eyes uptake ([3]; 60 min p.i., n = 8) was 0.81 ± 0.39 %ID/g. For the same substance, the Heart uptake ([3]; 60 min p.i., n = 8) was 1.27 ± 0.61 %ID/g, the Intestine uptake ([3]; 60 min p.i., n = 8) was 5.45 ± 1.47 %ID/g and the Kidney uptake ([3]; 60 min p.i., n = 8) was 11.70 ± 4.06 %ID/g. For the same substance, the Liver uptake ([3]; 60 min p.i., n = 8) was 3.07 ± 2.14 %ID/g, the Lungs uptake ([3]; 60 min p.i., n = 8) was 2.93 ± 0.94 %ID/g and the Muscle uptake ([3]; 60 min p.i., n = 8) was 0.88 ± 0.34 %ID/g. For the same substance, the Spleen uptake ([3]; 60 min p.i., n = 8) was 1.99 ± 0.71 %ID/g, the Blood uptake ([3]; 60 min p.i., n = 8) was 0.56 ± 0.25 %ID/g and the Tumor/Blood ratio ([3]; 120 min p.i., n = 8) was 26.48 ± 8.71. The Tumor/Kidney ratio ([3]; 120 min p.i., n = 8) was 0.89 ±0.48, the Tumor/Liver ratio ([3]; 120 min p.i., n = 8) was 4.03 ± 2.04 and the Tumor/Lung ratio ([3]; 120 min p.i., n = 8) was 4.38 ± 1.34. For the same substance, the Tumor/Muscle ratio ([3]; 120 min p.i., n = 8) was 12.91 ± 4.95, the Brain uptake ([3]; 120 min p.i., n = 8) was 0.14 ± 0.12 %ID/g and the Eyes uptake ([3]; 120 min p.i., n = 8) was 0.52 ± 0.15 %ID/g. For the same substance, the Heart uptake ([3]; 120 min p.i., n = 8) was 0.56 ± 0.08 %ID/g, the Intestine uptake ([3]; 120 min p.i., n = 8) was 3.37 ± 1.32 %ID/g and the Kidney uptake ([3]; 120 min p.i., n = 8) was 6.04 ± 1.92 %ID/g. It also gave a Liver uptake ([3]; 120 min p.i., n = 8) of 1.54 ±0.43 %ID/g, a Lungs uptake ([3]; 120 min p.i., n = 8) of 1.31 ± 0.23 %ID/g and a Muscle uptake ([3]; 120 min p.i., n = 8) of 0.47 ± 0.12 %ID/g. It also gave a Spleen uptake ([3]; 120 min p.i., n = 8) of 1.46 ± 0.26 %ID/g, a Blood uptake ([3]; 120 min p.i., n = 8) of 0.22 ± 0.03 %ID/g and a Tumor uptake ([3]; 5 min p.i., n = 5) of 10.30 ± 1.67 %ID/g. It also gave a Tumor uptake ([3]; 30 min p.i., n = 5) of 8.37 ± 2.13 %ID/g, a Tumor uptake ([3]; 60 min p.i., n = 8) of 6.86 ± 1.33 %ID/g and a Tumor uptake ([3]; 120 min p.i., n = 8) of 5.61 ± 1.52 %ID/g. The “Tumor uptake on the basis of SPECT quantification” value [4] was ~ 8.5 %ID/cm^3.
